How the values were obtained:
[1] = Phase 1 safety monitoring of PX-866 with docetaxel; format: in vivo, human
Summary of the method: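 Open-label dose escalation in cohorts of 6–9 patients at 4, 6 or 8 mg oral daily test compound plus docetaxel 75 mg m−2 IV every 21 days, with dexamethasone premedication. All patients receiving ≥1 dose had vital signs, labs and exams; AEs were graded by NCI CTCAE v4.02. DLTs included related grade ≥3 events, febrile grade 3/4 neutropenia, platelets <25 000 per μl and ANC <500 per μl for >7 days.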

NSCLC = conditions: ref Roberts et al, 2004, Horstmann et al, 2005, Schuette et al; cited from earlier work
[2] = Docetaxel plasma pharmacokinetics in patients; format: in vivo; conditions: human
[3] = plasma, intravenous, 75 mg m^-2

CC(=O)O[C@@]12CO[C@@H]1C[C@H](O)[C@@]1(C)C(=O)[C@H](O)C3=C(C)[C@@H](OC(=O)[C@H](O)[C@@H](NC(=O)OC(C)(C)C)c4ccccc4)C[C@@](O)([C@@H](OC(=O)c4ccccc4)[C@H]21)C3(C)C [docetaxel]
patients requiring docetaxel dose reduction ([1]; 18 out of 43): 42% | SAE related to docetaxel: ataxia ([1]; PX-866 with docetaxel): 1 N | SAE related to docetaxel: febrile neutropenia ([1]; PX-866 with docetaxel): 1 N | SAE related to docetaxel: mental status changes ([1]; PX-866 with docetaxel): 1 N | SAE related to docetaxel: nausea ([1]; PX-866 with docetaxel): 2 N | SAE related to docetaxel: pneumonia ([1]; PX-866 with docetaxel): 1 N | SAE related to docetaxel: vomiting ([1]; PX-866 with docetaxel): 3 N | gastrointestinal disorders, docetaxel-related ([1]; PX-866 with docetaxel, 43 patients): 79.1% | Grade 3/4 AE related to docetaxel: anaemia ([1]; PX-866 with docetaxel, N=43): 2 N | Grade 3/4 AE related to docetaxel: diarrhoea ([1]; PX-866 with docetaxel, N=43): 3 N | Grade 3/4 AE related to docetaxel: leucopenia ([1]; PX-866 with docetaxel, N=43): 4 N | Grade 3/4 AE related to docetaxel: nausea ([1]; PX-866 with docetaxel, N=43): 2 N | Grade 3/4 AE related to docetaxel: vomiting ([1]; PX-866 with docetaxel, N=43): 3 N | patients in whom docetaxel was discontinued due to toxicity ([1]; after SD or better with combination, continued single-agent PX-866): eight | patients requiring docetaxel dose reduction due to neutropenia ([1]; of 18 with dose reduction): Fourteen | PR rate, second-line docetaxel in NSCLC (NSCLC): 13% | PR−SD rate, second-line docetaxel in NSCLC (NSCLC): 50% | exposure in the presence of PX-866 ([2]; in vivo): not affected | AUC(0-t) ([2]; plasma, intravenous): 851 ng·h/mL | MRT inf ([2]; plasma, intravenous): 13.9 h | Tmax ([2]; plasma, intravenous): 0.19 h | Vd ([2]; plasma, intravenous): 2690 L | clearance ([2]; plasma, intravenous): 2570 mL/min | AUC(0-t) [2, 3]: 1200 ng·h/mL | MRT inf [2, 3]: 15.2 h | Tmax [2, 3]: 0.19 h | Vd [2, 3]: 2990 L | clearance [2, 3]: 2390 mL/min | AUC(0-inf) ([2]; plasma, intravenous, AUCINF, C2D1 (with PX-866), mean, N=35, plasma): 1110 ng·h/mL | Cmax ([2]; plasma, intravenous, Cmax, C2D1 (with PX-866), mean, N=35, plasma): 539 ng/mL | half-life ([2]; plasma, intravenous, Half-life, C2D1 (with PX-866), mean, N=35, plasma): 13.1 h

From PMC3778312 (British Journal of Cancer, 2013)
